One assay concerns the target T1, Adenosine receptor A2b (Homo sapiens, UniProt P29275).
T1 sequence (P29275 whole entry): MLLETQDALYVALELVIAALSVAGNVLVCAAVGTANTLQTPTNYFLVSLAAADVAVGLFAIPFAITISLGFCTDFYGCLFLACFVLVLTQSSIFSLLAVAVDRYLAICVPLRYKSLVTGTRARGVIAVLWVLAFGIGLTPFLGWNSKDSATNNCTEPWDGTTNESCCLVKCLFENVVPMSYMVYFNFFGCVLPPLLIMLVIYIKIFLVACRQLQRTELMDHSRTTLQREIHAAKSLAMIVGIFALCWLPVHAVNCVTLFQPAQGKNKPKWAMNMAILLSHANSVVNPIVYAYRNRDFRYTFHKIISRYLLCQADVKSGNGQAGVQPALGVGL
Kind of assay: Displacement of [3H]PSB-603 from recombinant human A2B adenosine receptor expressed in CHO cell membranes measured after 75 mins in presence of adenosine deaminase by liquid scintillation counting method. An outline of the steps: (§1)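 Competition binding on membranes of cells recombinantly expressing the human receptor (CHO or HEK cells), with tritiated radioligand per subtype: [3H]PSB-603 for A2B, [3H]MSX-2 for A2A, [3H]CCPA for A1, [3H]PSB-11 for A3. Ki ± SEM from n = 3, some from extrapolated curves. Weak binders are reported as % inhibition of radioligand binding at 1 μM.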

Assay [1] has as its target T2, Adenosine receptor A2a (Homo sapiens, UniProt P29274). The assay can be described thus: Displacement of [3H]MSX-2 from recombinant human A2A adenosine receptor expressed in CHO cell membranes measured after 30 mins in presence of adenosine deaminase by liquid scintillation counting method. An outline of the steps: as §1
A further assay deals with T3, Adenosine receptor A1 (Homo sapiens, UniProt P30542).
T3 sequence (P30542 whole entry): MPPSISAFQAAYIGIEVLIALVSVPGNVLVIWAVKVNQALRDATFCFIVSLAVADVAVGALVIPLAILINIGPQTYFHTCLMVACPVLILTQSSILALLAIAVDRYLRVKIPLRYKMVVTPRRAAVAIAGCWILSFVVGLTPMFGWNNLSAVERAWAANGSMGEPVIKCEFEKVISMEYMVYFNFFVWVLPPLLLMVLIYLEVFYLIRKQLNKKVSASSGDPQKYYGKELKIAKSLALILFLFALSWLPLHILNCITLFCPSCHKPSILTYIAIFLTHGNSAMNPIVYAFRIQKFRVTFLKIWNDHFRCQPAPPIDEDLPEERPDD
Kind of assay: Displacement of [3H]CCPA from recombinant human A1 adenosine receptor expressed in CHO cell membranes measured after 90 mins in presence of adenosine deaminase by liquid scintillation counting method. In short, it runs like this:
as §1
A general note: Displacement assays read how much labelled ligand stays bound in the presence of the test substance.

The next assay addresses T4, Adenosine receptor A3 (Homo sapiens, UniProt P0DMS8).
T4 sequence (P0DMS8 whole entry): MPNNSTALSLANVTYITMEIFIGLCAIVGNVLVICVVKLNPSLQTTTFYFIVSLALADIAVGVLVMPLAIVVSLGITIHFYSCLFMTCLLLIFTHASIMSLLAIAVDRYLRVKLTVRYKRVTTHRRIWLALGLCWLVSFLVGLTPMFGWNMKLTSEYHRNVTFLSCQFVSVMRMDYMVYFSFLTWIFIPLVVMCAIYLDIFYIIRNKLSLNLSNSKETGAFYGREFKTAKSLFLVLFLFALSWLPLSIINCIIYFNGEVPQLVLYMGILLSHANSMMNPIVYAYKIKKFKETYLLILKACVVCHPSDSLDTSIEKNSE
The assay can be described thus: Displacement of [3H]PSB-11 from recombinant human A3 adenosine receptor expressed in CHO cell membranes measured after 45 mins in presence of adenosine deaminase by liquid scintillation counting method. An outline of the steps:
as §1

Assay [2] concerns the target T2, Adenosine receptor A2a. The assay can be described thus: Displacement of [3H]MSX-2 from recombinant human A2A adenosine receptor expressed in CHO cell membranes at 1 uM measured after 30 mins in presence of adenosine deaminase by liquid scintillation counting method relative to control. In short, it runs like this: (§2)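 Single-point competition binding at human AR subtype membranes, each against its own tritiated radioligand. The test compound is given at 1 μM, and the result is reported as percent inhibition of radioligand binding. The radioligand-specific footnotes give n = 3.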

Assay [3] deals with T5, Adenosine receptor A1 (Homo sapiens) (UniProt P30542).
T5 sequence (whole entry): T3 sequence (P30542 whole entry)
Kind of assay: Displacement of [3H]CCPA from recombinant human A1 adenosine receptor expressed in CHO cell membranes at 1 uM measured after 90 mins in presence of adenosine deaminase by liquid scintillation counting method relative to control. An outline of the steps:
as §2

The species named for assay [4] is Homo sapiens. The assay can be described thus: Selectivity index, ratio of Ki for displacement of [3H]PSB-11 from recombinant human A3 adenosine receptor expressed in CHO cell membranes to Ki for displacement of [3H]PSB-603 from recombinant human A2B adenosine receptor expressed in CHO cell membranes.
The target in assay [5] is T6, Adenosine receptor A3 (Homo sapiens) (UniProt P0DMS8).
T6 sequence (whole entry): T4 sequence (P0DMS8 whole entry)
Kind of assay: Displacement of [3H]PSB-11 from recombinant human A3 adenosine receptor expressed in CHO cell membranes at 1 uM measured after 45 mins in presence of adenosine deaminase by liquid scintillation counting method relative to control. In short, it runs like this:
as §2

For assay [6], the species on record is Homo sapiens. Kind of assay: Selectivity index, ratio of Ki for displacement of [3H]MSX-2 from recombinant human A2A adenosine receptor expressed in CHO cell membranes to Ki for displacement of [3H]PSB-603 from recombinant human A2B adenosine receptor expressed in CHO cell membranes.
Assay [7] is filed under the species Homo sapiens. The assay can be described thus: Selectivity index, ratio of Ki for displacement of [3H]CCPA from recombinant human A1 adenosine receptor expressed in CHO cell membranes to Ki for displacement of [3H]PSB-603 from recombinant human A2B adenosine receptor expressed in CHO cell membranes.

Structures are written as SMILES.

T2 sequence (P29274 whole entry): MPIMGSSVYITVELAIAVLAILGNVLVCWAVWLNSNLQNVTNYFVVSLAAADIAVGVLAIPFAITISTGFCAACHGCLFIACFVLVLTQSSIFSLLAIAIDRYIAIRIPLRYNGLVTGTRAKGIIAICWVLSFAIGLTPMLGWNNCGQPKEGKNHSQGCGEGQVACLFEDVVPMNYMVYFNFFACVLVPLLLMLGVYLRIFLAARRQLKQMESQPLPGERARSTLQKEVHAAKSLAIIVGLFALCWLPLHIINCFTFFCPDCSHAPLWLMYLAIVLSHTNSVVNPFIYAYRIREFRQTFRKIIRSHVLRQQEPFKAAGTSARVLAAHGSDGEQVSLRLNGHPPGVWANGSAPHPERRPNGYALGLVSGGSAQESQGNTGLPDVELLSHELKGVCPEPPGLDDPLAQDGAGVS

Consider `CCCn1c(=O)[nH]c2nc(-c3ccc(S(=O)(=O)N4CCN(c5cccc(Cl)c5)CC4)cc3)[nH]c2c1=O`, for which the Ki – broadly, the equilibrium dissociation constant of an inhibitor or competing ligand from its target – is 0.342 nM at Adenosine receptor A2b, 1000 nM at Adenosine receptor A2a [1], over 1000 nM at Adenosine receptor A1 and 53.5 nM on Adenosine receptor A3. In addition, the inhibition (usually the drop in the measured response relative to a control, in per cent) amounted to 42% on Adenosine receptor A2a [2] and 21% in assay [3]. Moreover, in the assay filed under Homo sapiens [4], the Ratio Ki worked out at 160.
With `CCCn1c(=O)[nH]c2nc(-c3ccc(S(=O)(=O)N4CCN(c5cccc(Br)c5)CC4)cc3)[nH]c2c1=O`, the Ki on Adenosine receptor A2b is 0.234 nM; on Adenosine receptor A2a [1] it was over 1000 nM; on Adenosine receptor A1, over 1000 nM; on Adenosine receptor A3 it was over 1000 nM. For the same compound, the inhibition at Adenosine receptor A2a [2] was 24%; in assay [3], -1%; in assay [5], 27%. Besides, the Ratio Ki in the assay listed under Homo sapiens [6], in the assay filed under Homo sapiens [7] and in the assay filed under Homo sapiens [4] was over 4270 throughout.
Take `CCCn1c(=O)[nH]c2nc(-c3ccc(S(=O)(=O)N4CCN(Cc5ccc(Br)c(F)c5)CC4)cc3)[nH]c2c1=O`: the Ki on Adenosine receptor A2b is 0.473 nM; at Adenosine receptor A2a [1] it was 403 nM; at Adenosine receptor A1, 326 nM; at Adenosine receptor A3, over 1000 nM. For the same compound, the inhibition in assay [5] is 27%. Besides, the Ratio Ki in the assay filed under Homo sapiens [7] is 690.
For the compound `CCCn1c(=O)[nH]c2nc(-c3ccc(S(=O)(=O)N4CCN(Cc5ccc(C(=O)O)cc5)CC4)cc3)[nH]c2c1=O`, the Ki on Adenosine receptor A2b was 96.7 nM; at Adenosine receptor A2a [1] it was 1160 nM; at Adenosine receptor A1, over 1000 nM; at Adenosine receptor A3 it was over 1000 nM. In addition, the inhibition in assay [3] was 12%; in assay [5], -7%. The Ratio Ki in the assay filed under Homo sapiens [6], in the assay filed under Homo sapiens [7] and in the assay listed under Homo sapiens [4] was 10 in each case.
On to `CCCn1c(=O)[nH]c2nc(-c3ccc(S(=O)(=O)N4CCN(c5ccc(I)cc5)CC4)cc3)[nH]c2c1=O`, for which the Ki on Adenosine receptor A2b is 0.159 nM; on Adenosine receptor A2a [1], 2990 nM; at Adenosine receptor A1, over 1000 nM; at Adenosine receptor A3 it was over 1000 nM. Moreover, the figures for the inhibition in assay [3] and in [5] were 24% and 36%, respectively. Further, the Ratio Ki in the assay filed under Homo sapiens [6], in the assay filed under Homo sapiens [7] and in the assay filed under Homo sapiens [4] was over 6290 throughout.
On to `CCCn1c(=O)[nH]c2nc(-c3ccc(S(=O)(=O)N4CCN(c5ccccc5)C(C)C4)cc3)[nH]c2c1=O` (stereo unspecified), for which the Ki at Adenosine receptor A2b is 7.15 nM; at Adenosine receptor A2a [1] it was 293 nM; at Adenosine receptor A1, over 1000 nM; on Adenosine receptor A3 it was over 1000 nM. Further, the inhibition in assay [3] is 15%; in assay [5], -2%. In addition, in the assay listed under Homo sapiens [6], the Ratio Ki worked out at 40.
Take `CCCn1c(=O)[nH]c2nc(-c3ccc(S(=O)(=O)N4CCN(Cc5cc(F)cc(OC)c5)CC4)cc3)[nH]c2c1=O`: the Ki at Adenosine receptor A2b is 1.02 nM; at Adenosine receptor A2a [1], 160 nM; on Adenosine receptor A1, over 1000 nM; at Adenosine receptor A3 it was over 1000 nM. The inhibition in assay [3] worked out at 31%; in assay [5], 12%. For the same compound, the Ratio Ki in the assay filed under Homo sapiens [6] turned out to be 160.
As to `CCCn1c(=O)[nH]c2nc(-c3ccc(S(=O)(=O)N4CCN(c5ccc(O)c(Cl)c5)CC4)cc3)[nH]c2c1=O`, the Ki is 3.55 nM on Adenosine receptor A2b, 93.8 nM on Adenosine receptor A2a [1], over 1000 nM on Adenosine receptor A1 and over 1000 nM at Adenosine receptor A3. Further, the inhibition worked out at 37% in assay [3] and 41% in assay [5]. Further, the Ratio Ki in the assay listed under Homo sapiens [6] is over 30.
For `CCCn1c(=O)[nH]c2nc(-c3ccc(S(=O)(=O)N4CCN(c5ccccc5Cl)CC4)cc3)[nH]c2c1=O`, the Ki at Adenosine receptor A2b was 0.403 nM; on Adenosine receptor A2a [1], 204 nM; at Adenosine receptor A1 it was over 1000 nM; at Adenosine receptor A3 it was over 1000 nM. Moreover, the inhibition in assay [3] worked out at 25%; in assay [5], 32%. Moreover, the Ratio Ki in the assay listed under Homo sapiens [6] is 510.
In the case of `CCCn1c(=O)[nH]c2nc(-c3ccc(S(=O)(=O)N4CCN(c5cccc(OC)c5)CC4)cc3)[nH]c2c1=O`, the Ki on Adenosine receptor A2b was 0.616 nM; on Adenosine receptor A2a [1], 197 nM; on Adenosine receptor A1, over 1000 nM; at Adenosine receptor A3, over 1000 nM. Further, the inhibition in assay [3] is -3%; in [5], -1%. Also, in the assay listed under Homo sapiens [6], the Ratio Ki worked out at 320.
